Data: ChEMBL document CHEMBL4382221, “First-in-class DAPK1/CSF1R dual inhibitors: Discovery of 3,5-dimethoxy-N-(4-(4-methoxyphenoxy)-2-((6-morpholinopyridin-3-yl)amino)pyrimidin-5-yl)benzamide as a potential anti-tauopathies agent” (Eur J Med Chem, 2019)
Blank lines part the entries; values can stand above or below the compound they belong to. Active and inactive are the calls of the source. The rule behind the calls is not given here.

Columns and labels:
[1] = biological target: T1, Macrophage colony-stimulating factor 1 receptor (Homo sapiens, UniProt P07333); assay: Inhibition of human CSF1R at 10 uM using poly[Glu:Tyr] (4:1) as substrate after 120 mins in presence of 10 uM [gamma-33P]-ATP by filtration method relative to control
T1 sequence (P07333 whole entry): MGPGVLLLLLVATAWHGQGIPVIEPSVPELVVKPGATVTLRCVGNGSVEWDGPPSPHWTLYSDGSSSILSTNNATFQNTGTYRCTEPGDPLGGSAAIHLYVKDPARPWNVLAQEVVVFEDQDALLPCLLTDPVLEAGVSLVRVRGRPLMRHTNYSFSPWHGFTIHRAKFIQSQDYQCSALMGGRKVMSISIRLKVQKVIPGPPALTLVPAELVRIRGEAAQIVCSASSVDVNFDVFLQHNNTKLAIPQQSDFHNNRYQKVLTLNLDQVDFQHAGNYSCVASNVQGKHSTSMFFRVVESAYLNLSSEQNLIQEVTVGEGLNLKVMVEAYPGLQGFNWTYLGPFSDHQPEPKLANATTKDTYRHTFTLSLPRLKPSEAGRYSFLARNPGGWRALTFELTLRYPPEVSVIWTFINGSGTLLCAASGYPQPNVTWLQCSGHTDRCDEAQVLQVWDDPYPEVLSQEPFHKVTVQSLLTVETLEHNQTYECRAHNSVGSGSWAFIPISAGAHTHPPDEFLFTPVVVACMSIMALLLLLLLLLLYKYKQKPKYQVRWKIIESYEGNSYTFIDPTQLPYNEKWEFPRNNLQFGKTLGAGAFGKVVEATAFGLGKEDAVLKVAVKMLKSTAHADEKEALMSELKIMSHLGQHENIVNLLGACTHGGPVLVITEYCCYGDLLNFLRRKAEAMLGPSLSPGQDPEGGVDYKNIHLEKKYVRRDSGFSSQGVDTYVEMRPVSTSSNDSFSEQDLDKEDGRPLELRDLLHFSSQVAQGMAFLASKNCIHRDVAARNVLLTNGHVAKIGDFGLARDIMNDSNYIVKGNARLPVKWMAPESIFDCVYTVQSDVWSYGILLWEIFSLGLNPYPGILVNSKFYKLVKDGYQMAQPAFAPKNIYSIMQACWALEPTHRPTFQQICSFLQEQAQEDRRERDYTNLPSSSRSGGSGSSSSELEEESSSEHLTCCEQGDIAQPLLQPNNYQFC
Summary of the method: (§1)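 Radiometric HotSpot assay measuring substrate phosphorylation directly, with 10 μM ATP. Single-dose screen at 10 μM in duplicate, reported as mean % inhibition from two independent experiments.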

[2] = biological target: T2, Death-associated protein kinase 1 (Homo sapiens, UniProt P53355); assay: Inhibition of human DAPK1 (1 to 363 residues) at 10 uM using KKLNRTLSFAEPG as substrate after 120 mins in presence of 10 uM [gamma-33P]-ATP by filtration method relative to control; summary of the method: as §1
Target sequence in this assay (P53355 whole entry, looked up, the tested form may be a part): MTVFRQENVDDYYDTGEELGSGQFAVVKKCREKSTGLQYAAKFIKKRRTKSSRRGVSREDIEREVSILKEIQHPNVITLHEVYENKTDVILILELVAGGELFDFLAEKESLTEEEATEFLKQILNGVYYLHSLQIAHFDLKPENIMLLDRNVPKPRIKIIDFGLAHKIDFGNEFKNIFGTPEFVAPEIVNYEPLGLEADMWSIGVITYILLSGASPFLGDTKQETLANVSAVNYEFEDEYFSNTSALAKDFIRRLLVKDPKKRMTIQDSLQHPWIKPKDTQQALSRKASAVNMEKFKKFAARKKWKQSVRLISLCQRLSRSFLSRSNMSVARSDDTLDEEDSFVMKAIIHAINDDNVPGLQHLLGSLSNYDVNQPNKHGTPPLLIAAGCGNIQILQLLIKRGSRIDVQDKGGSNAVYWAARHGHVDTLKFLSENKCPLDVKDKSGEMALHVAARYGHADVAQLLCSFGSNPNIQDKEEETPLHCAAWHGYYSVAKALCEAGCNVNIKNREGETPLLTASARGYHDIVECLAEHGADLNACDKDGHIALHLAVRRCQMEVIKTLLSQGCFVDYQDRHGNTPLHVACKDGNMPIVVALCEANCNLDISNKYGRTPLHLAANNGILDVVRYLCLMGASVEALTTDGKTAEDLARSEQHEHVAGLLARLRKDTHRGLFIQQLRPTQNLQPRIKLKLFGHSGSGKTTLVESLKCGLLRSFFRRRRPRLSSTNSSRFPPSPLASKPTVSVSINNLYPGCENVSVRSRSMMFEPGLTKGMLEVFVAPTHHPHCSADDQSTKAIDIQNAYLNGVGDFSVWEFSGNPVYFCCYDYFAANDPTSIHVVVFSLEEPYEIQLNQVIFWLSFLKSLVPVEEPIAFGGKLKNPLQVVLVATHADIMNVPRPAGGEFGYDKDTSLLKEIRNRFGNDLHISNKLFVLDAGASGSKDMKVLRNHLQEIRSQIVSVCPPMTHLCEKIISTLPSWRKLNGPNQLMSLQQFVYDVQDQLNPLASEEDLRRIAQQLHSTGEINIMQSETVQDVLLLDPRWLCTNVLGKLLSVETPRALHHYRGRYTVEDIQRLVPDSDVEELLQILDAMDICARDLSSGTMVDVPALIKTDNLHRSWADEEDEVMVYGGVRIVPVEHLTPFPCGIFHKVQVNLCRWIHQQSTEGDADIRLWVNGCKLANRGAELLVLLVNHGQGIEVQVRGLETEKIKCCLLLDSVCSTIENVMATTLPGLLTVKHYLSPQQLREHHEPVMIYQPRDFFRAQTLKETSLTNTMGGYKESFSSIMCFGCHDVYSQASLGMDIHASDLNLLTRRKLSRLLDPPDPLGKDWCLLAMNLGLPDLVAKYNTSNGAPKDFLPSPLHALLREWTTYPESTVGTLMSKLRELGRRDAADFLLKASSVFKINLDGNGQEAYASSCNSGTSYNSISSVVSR

[3] = biological target: T2, Death-associated protein kinase 1; assay: Inhibition of human DAPK1 (1 to 363 residues) using KKLNRTLSFAEPG as substrate after 120 mins in presence of 10 uM [gamma-33P]-ATP by filtration method
Summary of the method: (§2)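 Radiometric HotSpot assay with direct measurement of phosphorylated substrate at 10 μM ATP. IC50 was taken from a duplicate 10-dose series, 3-fold dilutions starting at 20 μM, reported as mean.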
Target sequence in this assay (P53355 whole entry, the tested form may be a part): as the sequence (P53355 whole entry, looked up, the tested form may be a part) above

[4] = biological target: T2, Death-associated protein kinase 1; assay: Inhibition of DAPK1 in HEK293 tau-BiFC cells assessed as reduction in forskolin-induced tau aggregation at 50 uM after 48 hrs by Hoechst staining based HCS analysis; assay type: cell-based
Summary of the method: (§3)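 HEK293 cells expressing tau-BiFC were exposed to compounds at 50, 10 and 1 μM with forskolin (30 μM) as the tau aggregation activator for 48 h. BiFC fluorescence intensity was quantified as the read-out. Data are mean ± SD.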
Target sequence in this assay (P53355 whole entry, looked up, the tested form may be a part): as above

[5] = biological target: T2, Death-associated protein kinase 1; assay: Inhibition of DAPK1 in HEK293 tau-BiFC cells assessed as reduction in forskolin-induced tau aggregation at 10 uM after 48 hrs by Hoechst staining based HCS analysis; assay type: cell-based; summary of the method: as §3
Target sequence in this assay (P53355 whole entry, looked up, the tested form may be a part): as above

[6] = biological target: T1, Macrophage colony-stimulating factor 1 receptor; assay: Inhibition of human CSF1R using poly[Glu:Tyr] (4:1) as substrate after 120 mins in presence of 10 uM [gamma-33P]-ATP by filtration method; summary of the method: as §2
[7] = biological target: T2, Death-associated protein kinase 1; assay: Inhibition of human DAPK1 (1 to 363 residues) using KKLNRTLSFAEPG as substrate after 120 mins in presence of 1 uM [gamma-33P]-ATP by filtration method
Summary of the method: (§4)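 Dose-response curves were run at 1, 10 and 100 μM ATP, giving an IC50 at each ATP level; Ki was calculated.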
Target sequence in this assay (P53355 whole entry, the tested form may be a part): as the sequence (P53355 whole entry, looked up, the tested form may be a part) above

[8] = biological target: T2, Death-associated protein kinase 1; assay: Inhibition of human DAPK1 (1 to 363 residues) using KKLNRTLSFAEPG as substrate after 120 mins in presence of 100 uM [gamma-33P]-ATP by filtration method; summary of the method: as §4
Target sequence in this assay (P53355 whole entry, the tested form may be a part): as the sequence (P53355 whole entry, looked up, the tested form may be a part) above

[9] = biological target: T2, Death-associated protein kinase 1; assay: Inhibition of human DAPK1 (1 to 363 residues) using KKLNRTLSFAEPG as substrate after 120 mins [gamma-33P]-ATP by filtration method; summary of the method: as §2
Target sequence in this assay (P53355 whole entry, the tested form may be a part): as the sequence (P53355 whole entry, looked up, the tested form may be a part) above

[10] = biological target: T1, Macrophage colony-stimulating factor 1 receptor; assay: Inhibition of human CSF1R using poly[Glu:Tyr] (4:1) as substrate after 120 mins in presence of 1 uM [gamma-33P]-ATP by filtration method
Summary of the method: (§5)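 CSF1R radiometric kinase assay with dose-response curves at 1, 10 and 100 μM ATP. IC50 was calculated at each ATP concentration, and Ki was derived.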

[11] = biological target: T1, Macrophage colony-stimulating factor 1 receptor; assay: Inhibition of human CSF1R using poly[Glu:Tyr] (4:1) as substrate after 120 mins in presence of 100 uM [gamma-33P]-ATP by filtration method; summary of the method: as §5
[12] = biological target: T1, Macrophage colony-stimulating factor 1 receptor; assay: Inhibition of human CSF1R using poly[Glu:Tyr] (4:1) as substrate after 120 mins in presence of [gamma-33P]-ATP by filtration method
[13] = biological target: T2, Death-associated protein kinase 1; assay: Inhibition of DAPK1 in HEK293 tau-BiFC cells assessed as reduction in forskolin-induced tau aggregation at 16 uM after 48 hrs by Hoechst staining based HCS analysis relative to control; assay type: cell-based
Summary of the method: (§6)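 HEK293 tau-BiFC cells were given forskolin (30 μM) and compound in a 5-dose series (1, 2, 4, 8, 16 μM) for 48 h. BiFC fluorescence was quantified and a cellular IC50 was derived from the series.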
Target sequence in this assay (P53355 whole entry, looked up, the tested form may be a part): as above

[14] = biological target: T2, Death-associated protein kinase 1; assay: Inhibition of DAPK1 in HEK293 tau-BiFC cells assessed as reduction in forskolin-induced tau aggregation after 48 hrs by Hoechst staining based HCS analysis; assay type: cell-based; summary of the method: as §6
Target sequence in this assay (P53355 whole entry, the tested form may be a part): as the sequence (P53355 whole entry, looked up, the tested form may be a part) above

BV-2 = assay: Anti-neuroinflammatory activity in mouse BV2 cells assessed as inhibition of LPS-stimulated NO production at 10 uM preincubated for 1 hr followed by LPS stimulation for 23 hrs by Griess reagent based assay relative to control; assay type: functional
Summary of the method: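 Mouse BV-2 microglia were stimulated with LPS, with or without compound at 10 μM, and NO production was measured. Values are means ± SD of five independent experiments.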

[15] = Cytotoxicity against LPS-stimulated mouse BV2 cells assessed as cell viability at 10 uM after 24 hrs by MTT assay relative to control; assay type: cell-based, BV-2; details: read-out: Activity
Summary of the method: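 BV-2 cell viability was measured in the presence of compound together with LPS and expressed relative to control. Values are means ± SD of five independent experiments.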

[16] = biological target: Platelet-derived growth factor receptor alpha (Homo sapiens) (UniProt P16234); assay: Inhibition of human PDGFRalpha at 10 uM using poly[Glu:Tyr] (4:1) as substrate after 120 mins [gamma-33P]-ATP by filtration method
Summary of the method: (§7)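 Radiometric kinase selectivity panel of 47 kinases, with compound at 10 μM. Data are means ± SD of two independent experiments.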

[17] = biological target: Platelet-derived growth factor receptor beta (Homo sapiens) (UniProt P09619); assay: Inhibition of human PDGFRbeta at 10 uM using poly[Glu:Tyr] (4:1) as substrate after 120 mins [gamma-33P]-ATP by filtration method; summary of the method: as §7
[18] = biological target: Proto-oncogene tyrosine-protein kinase Src (Homo sapiens) (UniProt P12931); assay: Inhibition of human c-SRC at 10 uM using poly[Glu:Tyr] (4:1) as substrate after 120 mins [gamma-33P]-ATP by filtration method; summary of the method: as §7
[19] = biological target: Tyrosine-protein kinase Lyn (Homo sapiens) (UniProt P07948); assay: Inhibition of human LYN at 10 uM using poly[Glu:Tyr] (4:1) as substrate after 120 mins [gamma-33P]-ATP by filtration method; summary of the method: as §7
[20] = biological target: Tyrosine-protein kinase Lck (Homo sapiens) (UniProt P06239); assay: Inhibition of human LCK at 10 uM using poly[Glu:Tyr] (4:1) as substrate after 120 mins [gamma-33P]-ATP by filtration method; summary of the method: as §7
[21] = biological target: Death-associated protein kinase 2 (Homo sapiens) (UniProt Q9UIK4); assay: Inhibition of human DAPK2 at 10 uM using KKLNRTLSFAEPG as substrate after 120 mins [gamma-33P]-ATP by filtration method; summary of the method: as §7
Chain of Death-associated protein kinase 2 (Homo sapiens) (Q9UIK4 whole entry, looked up): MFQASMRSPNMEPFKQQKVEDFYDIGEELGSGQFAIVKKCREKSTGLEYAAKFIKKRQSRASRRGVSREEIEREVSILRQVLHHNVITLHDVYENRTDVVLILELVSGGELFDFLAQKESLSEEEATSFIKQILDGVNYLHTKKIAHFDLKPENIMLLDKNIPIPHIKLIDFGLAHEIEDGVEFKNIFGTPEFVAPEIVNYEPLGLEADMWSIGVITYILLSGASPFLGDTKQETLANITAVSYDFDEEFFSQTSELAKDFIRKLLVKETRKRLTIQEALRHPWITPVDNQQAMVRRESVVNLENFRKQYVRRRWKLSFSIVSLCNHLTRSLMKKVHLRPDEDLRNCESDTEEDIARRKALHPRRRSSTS

[22] = biological target: Death-associated protein kinase 3 (Homo sapiens) (UniProt O43293); assay: Inhibition of human DAPK3 at 10 uM using KKLNRTLSFAEPG as substrate after 120 mins [gamma-33P]-ATP by filtration method; summary of the method: as §7
[23] = biological target: T3, Serine/threonine-protein kinase 17A (Homo sapiens) (UniProt Q9UEE5); assay: Inhibition of human DRAK1 at 10 uM using KKLNRTLSFAEPG as substrate after 120 mins [gamma-33P]-ATP by filtration method; summary of the method: as §7
T3 sequence (whole entry): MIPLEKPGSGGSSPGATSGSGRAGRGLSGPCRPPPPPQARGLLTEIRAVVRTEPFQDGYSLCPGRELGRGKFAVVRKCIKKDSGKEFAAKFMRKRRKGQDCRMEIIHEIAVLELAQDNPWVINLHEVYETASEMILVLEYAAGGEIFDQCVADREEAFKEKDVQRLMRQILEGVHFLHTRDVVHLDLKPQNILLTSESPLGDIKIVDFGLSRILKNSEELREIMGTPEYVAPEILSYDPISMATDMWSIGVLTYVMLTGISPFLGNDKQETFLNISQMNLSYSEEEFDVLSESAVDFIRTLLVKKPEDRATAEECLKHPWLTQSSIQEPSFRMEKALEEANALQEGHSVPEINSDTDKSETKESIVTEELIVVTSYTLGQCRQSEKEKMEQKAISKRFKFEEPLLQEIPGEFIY

[24] = biological target: Serine/threonine-protein kinase pim-1 (Homo sapiens) (UniProt P11309); assay: Inhibition of human PIM1 at 10 uM using KKRNRTLTK as substrate after 120 mins [gamma-33P]-ATP by filtration method; summary of the method: as §7
[25] = biological target: Leucine-rich repeat serine/threonine-protein kinase 2 (Homo sapiens) (UniProt Q5S007); assay: Inhibition of human LRRK2 at 10 uM using RLGRDKYKTLRQIRQ as substrate after 120 mins [gamma-33P]-ATP by filtration method; summary of the method: as §7
[26] = biological target: Calcium/calmodulin-dependent protein kinase type II subunit alpha (Homo sapiens) (UniProt Q9UQM7); assay: Inhibition of human CAMK2a at 10 uM using KKALRRQETVDAL as substrate after 120 mins [gamma-33P]-ATP by filtration method; summary of the method: as §7
Chain of Calcium/calmodulin-dependent protein kinase type II subunit alpha (Homo sapiens) (Q9UQM7 whole entry): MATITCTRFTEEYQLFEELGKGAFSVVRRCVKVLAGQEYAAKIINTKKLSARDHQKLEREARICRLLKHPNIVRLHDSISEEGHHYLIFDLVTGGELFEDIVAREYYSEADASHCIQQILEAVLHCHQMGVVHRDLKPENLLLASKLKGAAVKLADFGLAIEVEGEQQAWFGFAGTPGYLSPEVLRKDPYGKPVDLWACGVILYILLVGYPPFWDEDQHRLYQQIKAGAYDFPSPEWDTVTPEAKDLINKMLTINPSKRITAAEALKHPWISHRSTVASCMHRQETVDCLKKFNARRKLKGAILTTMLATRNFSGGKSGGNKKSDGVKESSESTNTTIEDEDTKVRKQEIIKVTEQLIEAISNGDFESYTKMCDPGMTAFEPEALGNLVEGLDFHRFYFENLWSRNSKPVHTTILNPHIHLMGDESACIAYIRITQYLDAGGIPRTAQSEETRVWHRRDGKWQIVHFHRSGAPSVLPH

[27] = biological target: Voltage-gated inwardly rectifying potassium channel KCNH2 (Homo sapiens, UniProt Q12809); assay: Inhibition of red tracer binding to human ERG expressed in membranes preincubated for 10 to 15 mins followed by tracer addition measured after 3 hrs by fluorescence polarization assay
[28] = Effective permeability of the compound at 12.5 uM after 4 hrs by PAMPA; assay type: ADME; details: read-out: Peff
Summary of the method: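 BBB-PAMPA lipid membrane permeability was measured as effective permeability Pe (10^-6 cm/sec), with compound tested at 12.5 μM. Results are means ± SD of three independent experiments.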

[29] = biological target: T2, Death-associated protein kinase 1; assay: Inhibition of human DAPK1 (1 to 363 residues) at 20 uM using KKLNRTLSFAEPG as substrate after 120 mins in presence of 10 uM [gamma-33P]-ATP by filtration method relative to control
Summary of the method: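 Radiometric HotSpot kinase assay with 10 μM ATP. Compound tested at a single 20 μM concentration, reported as mean % inhibition from two independent experiments.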
Target sequence in this assay (P53355 whole entry, looked up, the tested form may be a part): as the sequence (P53355 whole entry, looked up, the tested form may be a part) above

[30] = biological target: T2, Death-associated protein kinase 1; assay: Inhibition of DAPK1 in HEK293 tau-BiFC cells assessed as reduction in forskolin-induced tau aggregation at 1 to 50 uM after 48 hrs by Hoechst staining based HCS analysis; assay type: cell-based; summary of the method: as §3
Target sequence in this assay (P53355 whole entry, looked up, the tested form may be a part): as above

SMILES: COc1ccc(Oc2nc(Nc3ccc(F)cc3)ncc2NC(=O)c2cc(OC)cc(OC)c2)cc1
inhibition [1]: 35.2%
inhibition [2]: 65%
IC50 [3]: 4.29 µM
inhibition [4]: Active
inhibition [5]: inactive

SMILES: COc1ccc(Oc2nc(Nc3ccc(N4CCOCC4)nc3)ncc2NC(=O)c2cc(OC)cc(OC)c2)cc1
inhibition [1]: 77.9%
IC50 [6]: 0.15 µM
inhibition [2]: 66.2%
IC50 [3]: 1.25 µM
IC50 [7]: 2.89 µM
IC50 [8]: 0.92 µM
Ki [9]: 0.581 µM
IC50 [10]: 0.069 µM
IC50 [11]: 0.273 µM
Ki [12]: 0.129 µM
inhibition [4]: Active
inhibition [5]: Active
inhibition [13]: 100%
IC50 [14]: 5 µM
inhibition at 10 µM (BV-2): 55%
viability at 24 h, 10 µM [15]: > 92%
inhibition [16]: inactive
inhibition [17]: inactive
inhibition [18]: Active
inhibition [19]: Active
inhibition [20]: Active
inhibition [21]: inactive
inhibition [22]: inactive
inhibition [23]: inactive
inhibition [24]: inactive
inhibition [25]: inactive
inhibition [26]: inactive
IC50 [27]: 17.1 µM
Papp at 4 h, 12.5 µM [28]: 57 ×10⁻⁶ cm/s

SMILES: COc1ccc(Oc2nc(Nc3ccc(N4CCOCC4)cc3)ncc2NC(=O)c2cccc(OC)c2)cc1
inhibition [1]: 91.8%
IC50 [6]: 0.78 µM
inhibition [2]: 75.1%
IC50 [3]: 7.44 µM
inhibition [4]: Active

The next lines start with results.

inhibition [1]: 77.6%
IC50 [6]: 1.29 µM
SMILES: COc1cccc(Oc2nc(Nc3ccc(N4CCOCC4)cc3)ncc2NC(N)=O)c1
inhibition [2]: 15.8%

inhibition [1]: 74.7%
IC50 [6]: 4.89 µM
SMILES: COc1ccc(Oc2nc(Nc3ccc(N4CCOCC4)cc3)ncc2NC(=O)c2cccc(C(F)(F)F)c2)cc1
IC50 [3]: 2.61 µM
inhibition [29]: 69.7%
inhibition [30]: inactive

inhibition [1]: 59.6%
SMILES: NC(=O)Nc1cnc(Nc2ccc(N3CCOCC3)cc2)nc1Oc1ccc(C(F)(F)F)cc1
IC50 [3]: 14.3 µM
inhibition [29]: 44.9%
inhibition [30]: inactive
